From ChEMBL document CHEMBL1138870, “In vitro and in vivo efficacy and in vitro metabolism of 1-phenyl-3-aryl-2-propen-1-ones against Plasmodium falciparum” (Bioorg Med Chem Lett, 2006)
Active and inactive are the calls of the source. The calls are words filed in the database; no cut-off is given here.

Columns and labels:
[1] = system: Plasmodium falciparum; assay: Resistance index, IC50 of Plasmodium falciparum W2/IC50 Plasmodium falciparum D6; assay type: ADME, organism-based; conditions: in vitro
Procedure, shortened: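 Ratio of IC50 against P. falciparum W2 to IC50 against strain D6. Each IC50 comes from in vitro inhibition of [3H]hypoxanthine uptake by the parasites, with values from a single experiment.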

[2] = system: Plasmodium falciparum; assay: Antimalarial activity against Plasmodium falciparum D6; assay type: functional, organism-based
Procedure, shortened: (§1)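 Cultured P. falciparum parasites were exposed to compound, and inhibition of [³H]hypoxanthine uptake was measured to give the IC50. Values come from a single experiment.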

[3] = system: Plasmodium falciparum; assay: Antimalarial activity against Plasmodium falciparum W2; assay type: functional, organism-based; procedure, shortened: as §1
[4] = system: Mus musculus; assay: Effect on survival of mice (Mus musculus) infected with Plasmodium berghei at 640 mg/kg, perorally; assay type: functional, organism-based; parameters: dose 640 mg/kg
Procedure, shortened: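 Mice were inoculated intraperitoneally on day 0 with 1.0 × 10⁶ P. berghei P-line-infected red cells. Compound was dissolved in DMSO, diluted with 0.5% hydroxyethylcellulose and 0.1% Tween, and given orally once daily on days 3–7 at 640 mg/kg/dose. Survival of five treated mice was compared with five untreated infected controls.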

[5] = Metabolic stability in mouse liver microsomes; assay type: ADME, Microsome

With `COc1ccc(C(=O)/C=C/c2cccc3ccccc23)c(OC)c1` the “Ratio IC50” value [1] was 0.94, the IC50 [2] was 4.9 µM and the IC50 [3] was 4.6 µM.
With `COc1ccc(C(=O)/C=C/c2cccc3ccccc23)cc1OC` the “Ratio IC50” value [1] was 0.96, the IC50 [2] was 5.2 µM and the IC50 [3] was 5 µM.
For `COc1cc(C(=O)/C=C/c2ccc3ccccc3c2)cc(OC)c1OC`, the “Ratio IC50” value [1] was 0.91, the IC50 [2] was 6.6 µM and the IC50 [3] was 6 µM.
For `COc1ccc(C(=O)/C=C/c2ccnc3ccccc23)cc1OC`, the Activity [4] was “inactive”, the “Ratio IC50” value [1] was 0.57 and the IC50 [2] was 0.88 µM. For the same molecule, the half-life [5] was 15.6 min and the IC50 [3] was 0.5 µM.
For `O=C(/C=C/c1ccnc2ccccc12)c1ccc(Cl)c(Cl)c1`, the Activity [4] was “inactive”, the “Ratio IC50” value [1] was 0.47 and the IC50 [2] was 1.7 µM. It also gave an IC50 [3] of 0.8 µM.
With `COc1ccc(C(=O)/C=C/c2ccnc3ccccc23)cc1` the “Ratio IC50” value [1] was 1.9, the IC50 [2] was 5.4 µM and the IC50 [3] was 10 µM.
For `O=C(/C=C/c1ccnc2ccccc12)c1cc(Cl)ccc1Cl`, the Activity [4] was “inactive”, the “Ratio IC50” value [1] was 1.2 and the IC50 [2] was 0.19 µM. It also gave an IC50 [3] of 0.23 µM.
In the case of `O=C(/C=C/c1cnc2ccccc2c1)c1ccc(F)cc1F`, the “Ratio IC50” value [1] is reported as 1.2, the IC50 [2] is reported as 5 µM and the IC50 [3] is reported as 6.2 µM.
For `COc1ccc(Cl)cc1C(=O)/C=C/c1cnc2ccccc2c1`, the “Ratio IC50” value [1] was 0.62, the IC50 [2] was 0.95 µM and the IC50 [3] was 0.59 µM.
With `COc1ccc(C(=O)/C=C/c2ccnc3ccccc23)cc1Cl` the “Ratio IC50” value [1] was 0.53, the IC50 [2] was 1.8 µM and the IC50 [3] was 0.95 µM.
In the case of `O=C(/C=C/c1ccc2ccccc2n1)c1ccc(F)cc1F`, the “Ratio IC50” value [1] is reported as 0.57, the IC50 [2] is reported as 2.3 µM and the IC50 [3] is reported as 1.3 µM.
For `COc1ccc(C(=O)/C=C/c2ccnc3ccccc23)cc1F`, the Activity [4] was “inactive”, the “Ratio IC50” value [1] was 3.4 and the IC50 [2] was 0.93 µM. The half-life [5] was 30.6 min and the IC50 [3] was 3.2 µM.
Molecule `COc1ccc(C(=O)/C=C/c2ccc3ccccc3n2)cc1` has an IC50 [2] of 4.7 µM and an IC50 [3] of over 17 µM.
With `COc1ccc(OC)c(C(=O)/C=C/c2ccnc3ccccc23)c1` the “Ratio IC50” value [1] was 2.4, the IC50 [2] was 3 µM and the IC50 [3] was 7.3 µM.
With `COc1ccc(C(=O)/C=C/c2cnc3ccccc3c2)cc1OC` the “Ratio IC50” value [1] was 0.65, the IC50 [2] was 3.4 µM and the IC50 [3] was 2.2 µM.
With `COc1ccc(C(=O)/C=C/c2ccnc3ccccc23)c(OC)c1` the “Ratio IC50” value [1] was 0.67, the IC50 [2] was 3 µM and the IC50 [3] was 2 µM.
Molecule `COc1ccc(C(=O)/C=C/c2ccnc3ccccc23)c(OC)c1OC` has an IC50 [2] of 2.6 µM and an IC50 [3] of over 14 µM.
With `COc1ccc(C(=O)/C=C/c2cnc3ccccc3c2)cc1F` the “Ratio IC50” value [1] was 1.7, the IC50 [2] was 1.6 µM and the IC50 [3] was 2.7 µM.
With `COc1cc(C(=O)/C=C/c2cccc3ccccc23)cc(OC)c1OC` the “Ratio IC50” value [1] was 0.92, the IC50 [2] was 5.2 µM and the IC50 [3] was 4.8 µM.
With `COc1ccc(OC)c(C(=O)/C=C/c2cccc3ccccc23)c1` the “Ratio IC50” value [1] was 0.97, the IC50 [2] was 2.9 µM and the IC50 [3] was 2.8 µM.
In the case of `COc1ccc(F)cc1C(=O)/C=C/c1ccnc2ccccc12`, the “Ratio IC50” value [1] is reported as 0.8, the IC50 [2] is reported as 5.1 µM and the IC50 [3] is reported as 4.1 µM.
Work on `COc1ccc(C(=O)/C=C/c2ccc3ccccc3c2)cc1` yielded an IC50 [2] of over 17 µM and an IC50 [3] of over 17 µM.
For `COc1cccc(OC)c1C(=O)/C=C/c1ccnc2ccccc12`, the “Ratio IC50” value [1] was 0.44, the IC50 [2] was 13 µM and the IC50 [3] was 5.7 µM.
With `COc1ccc(C(=O)/C=C/c2ccc3ccccc3n2)c(OC)c1OC` the “Ratio IC50” value [1] was 1.1, the IC50 [2] was 2.9 µM and the IC50 [3] was 3.3 µM.
With `COc1ccc(OC)c(C(=O)/C=C/c2cnc3ccccc3c2)c1` the “Ratio IC50” value [1] was 1.4, the IC50 [2] was 2 µM and the IC50 [3] was 2.7 µM.
With `COc1cccc(OC)c1C(=O)/C=C/c1ccc2ccccc2c1` the “Ratio IC50” value [1] was 0.97, the IC50 [2] was 3.4 µM and the IC50 [3] was 3.3 µM.
In the case of `COc1cc(F)ccc1C(=O)/C=C/c1cnc2ccccc2c1`, the “Ratio IC50” value [1] is reported as 1.4, the IC50 [2] is reported as 1.1 µM and the IC50 [3] is reported as 1.5 µM.
For `O=C(/C=C/c1cnc2ccccc2c1)c1cc(F)ccc1F`, the “Ratio IC50” value [1] was 1.4, the IC50 [2] was 5.6 µM and the IC50 [3] was 7.8 µM.
In the case of `COc1cc(OC)cc(C(=O)/C=C/c2ccc3ccccc3c2)c1`, the “Ratio IC50” value [1] is reported as 1.3, the IC50 [2] is reported as 7.4 µM and the IC50 [3] is reported as 9.5 µM.
With `COc1ccc(C(=O)/C=C/c2cccc3ccccc23)c(OC)c1OC` the “Ratio IC50” value [1] was 1.3, the IC50 [2] was 4.3 µM and the IC50 [3] was 5.8 µM.
In the case of `COc1cccc(OC)c1C(=O)/C=C/c1cccc2ccccc12`, the “Ratio IC50” value [1] is reported as 0.97, the IC50 [2] is reported as 3.2 µM and the IC50 [3] is reported as 3.1 µM.
With `COc1ccc(F)cc1C(=O)/C=C/c1ccc2ccccc2n1` the “Ratio IC50” value [1] was 0.18, the IC50 [2] was 3.8 µM and the IC50 [3] was 0.67 µM.
`COc1ccc(C(=O)/C=C/c2ccc3ccccc3c2)c(OC)c1OC` gave an IC50 [2] of over 14 µM and an IC50 [3] of over 14 µM.
Molecule `COc1ccc(C(=O)/C=C/c2ccc3ccccc3c2)c(OC)c1` has an IC50 [2] of 8.7 µM and an IC50 [3] of over 16 µM.
In the case of `COc1ccc(F)cc1C(=O)/C=C/c1cnc2ccccc2c1`, the “Ratio IC50” value [1] is reported as 2.4, the IC50 [2] is reported as 0.46 µM and the IC50 [3] is reported as 1.1 µM.
For `COc1ccc(C(=O)/C=C/c2ccc3ccccc3n2)cc1F`, the “Ratio IC50” value [1] was 4.1, the IC50 [2] was 1.3 µM and the IC50 [3] was 5.3 µM.
In the case of `O=C(/C=C/c1cnc2ccccc2c1)c1ccc(Cl)c(Cl)c1`, the “Ratio IC50” value [1] is reported as 3.9, the IC50 [2] is reported as 3.1 µM and the IC50 [3] is reported as 12 µM.
With `CCN(CC)CCCC(C)Nc1ccnc2cc(Cl)ccc12` (stereo not drawn) the Activity [4] was “Active”.
In the case of `COc1ccc(C(=O)/C=C/c2ccnc3ccccc23)c(F)c1`, the “Ratio IC50” value [1] is reported as 1.9, the IC50 [2] is reported as 2.4 µM and the IC50 [3] is reported as 4.5 µM.
In the case of `COc1cccc(OC)c1C(=O)/C=C/c1cnc2ccccc2c1`, the “Ratio IC50” value [1] is reported as 0.53, the IC50 [2] is reported as 2.2 µM and the IC50 [3] is reported as 1.1 µM.
In the case of `O=C(/C=C/c1cnc2ccccc2c1)c1cc(Cl)ccc1Cl`, the Activity [4] is reported as “inactive”, the “Ratio IC50” value [1] is reported as 2.7 and the IC50 [2] is reported as 0.62 µM. The half-life [5] was 24.6 min and the IC50 [3] was 1.7 µM.
In the case of `COc1ccc(C(=O)/C=C/c2cccc3ccccc23)cc1`, the “Ratio IC50” value [1] is reported as 1.1, the IC50 [2] is reported as 9.1 µM and the IC50 [3] is reported as 10 µM.
For `COc1ccc(C(=O)/C=C/c2cnc3ccccc3c2)c(OC)c1`, the “Ratio IC50” value [1] was 0.7, the IC50 [2] was 4.8 µM and the IC50 [3] was 3.3 µM.
With `O=C(/C=C/c1ccnc2ccccc12)c1cc(F)ccc1F` the “Ratio IC50” value [1] was 2.3, the IC50 [2] was 3.7 µM and the IC50 [3] was 8.6 µM.
With `O=C(/C=C/c1cnc2ccccc2c1)c1ccc(Cl)cc1Cl` the “Ratio IC50” value [1] was 0.8, the IC50 [2] was 7.9 µM and the IC50 [3] was 6.3 µM.
In the case of `O=C(/C=C/c1ccnc2ccccc12)c1ccc(Cl)cc1Cl`, the “Ratio IC50” value [1] is reported as 2.9, the IC50 [2] is reported as 6.2 µM and the IC50 [3] is reported as 18 µM.
For `COc1ccc(C(=O)/C=C/c2cnc3ccccc3c2)c(F)c1`, the “Ratio IC50” value [1] was 1.5, the IC50 [2] was 2.1 µM and the IC50 [3] was 3.1 µM.
In the case of `COc1ccc(C(=O)/C=C/c2cnc3ccccc3c2)c(OC)c1OC`, the “Ratio IC50” value [1] is reported as 0.42, the IC50 [2] is reported as 6.7 µM and the IC50 [3] is reported as 2.8 µM.
For `COc1ccc(C(=O)/C=C/c2cnc3ccccc3c2)cc1`, the “Ratio IC50” value [1] was 1.8, the IC50 [2] was 1.8 µM and the IC50 [3] was 3.3 µM.
For `COc1ccc(C(=O)/C=C/c2ccc3ccccc3n2)c(OC)c1`, the “Ratio IC50” value [1] was 0.6, the IC50 [2] was 2 µM and the IC50 [3] was 1.2 µM.
In the case of `COc1cc(C(=O)/C=C/c2cnc3ccccc3c2)cc(OC)c1OC`, the “Ratio IC50” value [1] is reported as 0.67, the IC50 [2] is reported as 21 µM and the IC50 [3] is reported as 14 µM.
For `COc1ccc(OC)c(C(=O)/C=C/c2ccc3ccccc3c2)c1`, the “Ratio IC50” value [1] was 0.91, the IC50 [2] was 5.5 µM and the IC50 [3] was 5 µM.
With `COc1cc(F)ccc1C(=O)/C=C/c1ccnc2ccccc12` the “Ratio IC50” value [1] was 1, the IC50 [2] was 6 µM and the IC50 [3] was 6.2 µM.
For `COc1ccc(C(=O)/C=C/c2cnc3ccccc3c2)cc1Cl`, the “Ratio IC50” value [1] was 0.7, the IC50 [2] was 2.3 µM and the IC50 [3] was 1.6 µM.
With `O=C(/C=C/c1cnc2ccccc2c1)c1ccc(F)c(F)c1` the “Ratio IC50” value [1] was 0.68, the IC50 [2] was 8.5 µM and the IC50 [3] was 5.8 µM.
With `O=C(/C=C/c1ccnc2ccccc12)c1ccc(F)c(F)c1` the “Ratio IC50” value [1] was 0.61, the IC50 [2] was 9.4 µM and the IC50 [3] was 5.7 µM.
With `COc1cc(OC)cc(C(=O)/C=C/c2cnc3ccccc3c2)c1` the “Ratio IC50” value [1] was 0.39, the IC50 [2] was 11 µM and the IC50 [3] was 4.3 µM.
In the case of `COc1cc(OC)cc(C(=O)/C=C/c2cccc3ccccc23)c1`, the “Ratio IC50” value [1] is reported as 0.96, the IC50 [2] is reported as 4.5 µM and the IC50 [3] is reported as 4.3 µM.
In the case of `COc1ccc(C(=O)/C=C/c2ccc3ccccc3c2)cc1OC`, the “Ratio IC50” value [1] is reported as 0.79, the IC50 [2] is reported as 9.8 µM and the IC50 [3] is reported as 7.7 µM.
